Data on 14 molecules can be found in article PMC3244355 (Journal of the American Chemical Society, 2011).

One series is described as follows: photophysical properties. The class given is physicochemical. In short, it runs like this: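 Samples are prepared at 20 μM. Dye–inhibitor conjugate spectra are recorded in 1% DMSO/PBS, pH 7.4, at 25 °C with excitation at 405 nm. Tabulated dye entries are excited at their λmax. Absorption maximum, molar absorptivity, emission maximum and fluorescence quantum yield are reported.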

The next series in a line: solubility. The series is classed as physicochemical. Conditions: variety of solvents.
Series [1] relates to HeLa cells. Description: cell-based assay for bipolar spindle assembly / mitotic arrest. More on the design: species or system human. The settings on record: 4 h; for spindle morphology: HeLa cells, fixed, anti-tubulin antibodies; for pEC50: Homo sapiens, HeLa, read-out: EC50 for mitotic arrest in cell-based assay. In short, it runs like this:
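HeLa cells are incubated for 4 h with the test compound, alongside an untreated control. They are then fixed and probed with anti-tubulin antibodies, with DNA counterstained. Spindle organization (bipolar vs. monopolar spindle formation) is assessed by fluorescence microscopy.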

Series [2] relates to HeLa cells. The experiment in a line: membrane permeability and localization of free dyes, live-cell imaging. The settings on record: living HeLa cells, 20 μM, 60 minutes, with AlexaFluor546-BSA endocytosis marker. The series is classed as cell-based, human. In short, it runs like this:
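Live HeLa cells are incubated for 1 h in 20 μM test dye, with 100 μg/mL AlexaFluor546-labeled BSA as a fluid-phase endocytosis marker. Cells are washed free of dye and imaged live by epifluorescence microscopy using a custom filter set matched to 395/500 excitation/emission. Merged images are used to compare dye distribution with marker-containing endosomal vesicles.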

In series [3] the test system is HeLa cells. Description: toxicity / cell viability of dye-treated cells. The class given is cell-based, human. Conditions: cells treated for up to 6 h with 100 μM dye.
For series [4], the target named is T1, purified human KSP motor domain (Homo sapiens, UniProt P52732).
T1 sequence (P52732 18-359 limits assumed): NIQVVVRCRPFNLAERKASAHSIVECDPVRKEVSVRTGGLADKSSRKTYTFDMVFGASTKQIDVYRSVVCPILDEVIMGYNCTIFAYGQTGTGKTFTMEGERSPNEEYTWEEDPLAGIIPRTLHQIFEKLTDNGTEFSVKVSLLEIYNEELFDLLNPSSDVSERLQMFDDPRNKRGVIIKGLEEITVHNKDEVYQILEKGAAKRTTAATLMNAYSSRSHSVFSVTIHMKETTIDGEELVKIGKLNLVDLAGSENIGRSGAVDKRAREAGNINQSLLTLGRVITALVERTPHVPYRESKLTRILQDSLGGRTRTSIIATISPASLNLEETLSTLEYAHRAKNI
Description: in vitro biochemical assay for microtubule-stimulated KSP ATPase activity.

The mark [5] stands for this setting: MeOH, 20 μM sample, excited at λmax.
Where [6] appears, read: 1%DMSO/PBS pH 7.4, 20 μM sample.
Where [7] appears, read: conjugates, 20 μM in 1% DMSO/PBS, pH 7.4 at 25 °C.
Where [8] appears, read: conjugates, 20 μM in 1% DMSO/PBS, pH 7.4 at 25 °C, excited at 405 nm.

pEC50, pIC50: −log10 of the molar value.

As to “6-Bromo-3,3-difluoro-2-(4-(thiophen-2-yl)benzylidene)-2,3-dihydro-[1,2,4,3]triazaborolo[4,5-a]pyridin-2-ium-3-uide [Compound 8]”, in the series “photophysical properties” (MeOH, 20 μM sample), the Φf was 0.71, the ε is 26 600 M^−1cm^−1 and the λmax was 490 nm. Moreover, the λemi in the series “photophysical properties” (setting [5]) was 562 nm.
As to `F[B-]1(F)N2C=CC=CC2=N[N+]1=Cc1ccc(-c2cccs2)cc1` [Compound 2, 3,3-Difluoro-2-(4-(thiophen-2-yl)benzylidene)-2,3-dihydro-[1,2,4,3]triazaborolo[4,5-a]pyridine-2-ium-3-uide], in the series “photophysical properties” (MeOH, 20 μM sample), the Φf turned out to be 0.75, the ε is 28 800 M^−1cm^−1 and the λmax was 472 nm. In “photophysical properties” (setting [5]), this molecule displayed a λemi of 551 nm.
In the same order, the values of `F[B-]1(F)N2C=C(Cl)C=CC2=N[N+]1=Cc1ccc(-c2cccs2)cc1` [Compound 4] are 0.69, 26 800 M^−1cm^−1, 491 nm and 563 nm.
On to `F[B-]1(F)N2C=C(Br)C=CC2=N[N+]1=Cc1ccc(-c2cccs2)cc1` [Compound 6, 6-Bromo-3,3-difluoro-2-(4-(thiophen-2-yl)benzylidene)-2,3-dihydro-[1,2,4,3]triazaborolo[4,5-a]pyridin-2-ium-3-uide], for which, in the series “photophysical properties” (MeOH, 20 μM sample), the Φf turned out to be 0.95, the ε is reported as 32 900 M^−1cm^−1 and the λmax is listed as 482 nm. In “photophysical properties” (setting [5]), this molecule showed a λemi of 562 nm.
In the same order, the values of `F[B-]1(F)N2C=C(Br)C=CC2=N[N+]1=Cc1ccccc1` [Compound 10, 2-Benzylidene-6-bromo-3,3-difluoro-2,3-dihydro-[1,2,4,3]triazaborolo[4,5-a]pyridin-2-ium-3-uide] are 0.31, 22 600 M^−1cm^−1, 471 nm and 539 nm.
In the same order, the values of `F[B-]1(F)N2C=C(n3cc(-c4ccccc4)nn3)C=CC2=N[N+]1=Cc1ccc(-c2cccs2)cc1` [Compound 12, 3,3-Difluoro-6-(4-phenyl-1H-1,2,3-triazol-1-yl)-2-(4-(thiophen-2-yl)benzylidene)-2,3-dihydro-[1,2,4,3]triazaborolo[4,5-a]pyridin-2-ium-3-uide] are 0.37, 33 800 M^−1cm^−1, 491 nm and 572 nm.
Consider `C#CC1=CN2C(=N[N+](=Cc3ccc(-c4cccs4)cc3)[B-]2(F)F)C=C1` [Compound 14, 6-Ethynyl-3,3-difluoro-2-(4-(thiophen-2-yl)benzylidene)-2,3-dihydro-[1,2,4,3]triazaborolo[4,5-a]pyridin-2-ium-3-uide], for which, in “photophysical properties” (MeOH, 20 μM sample), the Φf was 0.38, the ε is reported as 36 700 M^−1cm^−1 and the λmax was 481 nm. In the series “photophysical properties” (setting [5]), this molecule returned a λemi of 572 nm.
`CC(C)=[N+]1N=C2C=CC(I)=CN2[B-]1(F)F` [Compound 18, 3,3-Difluoro-6-iodo-2-(propan-2-ylidene)-2,3-dihydro-[1,2,4,3]triazaborolo[4,5-a]pyridin-2-ium-3-uide]: in the series “photophysical properties” (MeOH, 20 μM sample), the Φf came out at 0.20, the ε is given as 8 300 M^−1cm^−1 and the λmax was 400 nm. Besides, the λemi in the series “photophysical properties” (setting [5]) was found to be 496 nm. In addition, in the series “solubility”, the solubility in solvents result is “soluble in a variety of solvents”.
For `COc1ccc(C(SC[C@H](N)C(=O)O)(c2ccccc2)c2ccccc2)cc1` [Compound 19, reference compound], in the series on HeLa cells [1], the spindle morphology entry is listed as “dose-dependent formation of monopolar spindles”.
Regarding `CO[B-]1(OC)N2C=C(Br)C=CC2=N[N+]1=C(C)C` [Compound 21, 6-Bromo-3,3-dimethoxy-2-(propan-2-ylidene)-2,3-dihydro-[1,2,4,3]triazaborolo[4,5-a]pyridin-2-ium-3-uide], the Φf in the series “photophysical properties” (setting [6]) was 0.16; in the series “photophysical properties” (Acetone, 20 μM sample) it was 0.23; in “photophysical properties” (CH2Cl2, 20 μM sample), 0.20; in “photophysical properties” (MeOH, 20 μM sample), 0.21; in “photophysical properties” (Toluene, 20 μM sample) it was 0.51. The ε is 12 300 M^−1cm^−1 in “photophysical properties” (setting [6]); 10 800 M^−1cm^−1 in the series “photophysical properties” (Acetone, 20 μM sample); 11 200 M^−1cm^−1 in the series “photophysical properties” (CH2Cl2, 20 μM sample); 12 000 M^−1cm^−1 in the series “photophysical properties” (MeOH, 20 μM sample); 10 600 M^−1cm^−1 in “photophysical properties” (Toluene, 20 μM sample). For the same molecule, the λmax in the series “photophysical properties” (setting [6]) was 404 nm; in the series “photophysical properties” (Acetone, 20 μM sample), 407 nm; in the series “photophysical properties” (CH2Cl2, 20 μM sample) it was 406 nm; in “photophysical properties” (MeOH, 20 μM sample), 403 nm; in “photophysical properties” (Toluene, 20 μM sample), 410 nm. In addition, the λemi turned out to be 492 nm in “photophysical properties” (1%DMSO/PBS pH 7.4, 20 μM sample, excited at λmax); 504 nm in the series “photophysical properties” (Acetone, 20 μM sample, excited at λmax); 497 nm in “photophysical properties” (CH2Cl2, 20 μM sample, excited at λmax); 492 nm in “photophysical properties” (setting [5]); 501 nm in the series “photophysical properties” (Toluene, 20 μM sample, excited at λmax). Further, in the series with HeLa cells [2], the cell membrane permeability entry is “membrane permeable”. Further, the “toxicity / effects on cell viability” value in the series with HeLa cells [3] is “no toxicity”. Further, the solubility in solvents result in “solubility” is recorded as “soluble in a variety of solvents”.
Regarding `CO[B-]1(OC)N2C=C(I)C=CC2=N[N+]1=C(C)C` [Compound 22, 6-Iodo-3,3-dimethoxy-2-(propan-2-ylidene)-2,3-dihydro[1,2,4,3]triazaborolo[4,5-a]pyridin-2-ium-3-uide], in the series “photophysical properties” (MeOH, 20 μM sample), the Φf worked out at 0.21, the ε was 9 400 M^−1cm^−1 and the λmax was 400 nm. The λemi in “photophysical properties” (setting [5]) came out at 476 nm. The solubility in solvents result in “solubility” is listed as “soluble in a variety of solvents”.
With `COc1ccc(C(SCC(N)C(=O)NCCC#CC2=CN3C(=N[N+](=C(C)C)[B-]3(F)F)C=C2)(c2ccccc2)c2ccccc2)cc1` (stereo not drawn) [Compound 25, 6-(4-(2-Amino-3-((4-methoxyphenyl)diphenylmethylthio)propanamido)but-1-ynyl)-3,3-difluoro-2-(propan-2-ylidene)-2,3-dihydro-[1,2,4,3]triazaborolo[4,5-a]pyridin-2-ium-3-uide], the pIC50 in series [4] was 6.07. Moreover, in the series on HeLa cells [1], the spindle morphology result was “dose-dependent formation of monopolar spindles” and the pEC50 was 5.95. In “photophysical properties” (setting [7]), the ε was 9 900 and the λmax is 400 nm. In “photophysical properties” (setting [8]), this molecule came in with a Φf of 0.31 and a λemi of 489 nm.
Molecule `COc1ccc(C(SCC(N)C(=O)NCCC#CC2=CN3C(=N[N+](=C(C)C)[B-]3(OC)OC)C=C2)(c2ccccc2)c2ccccc2)cc1` (stereo not drawn) [Compound 26, 6-(4-(2-Amino-3-((4-methoxyphenyl)diphenylmethylthio)propanamido)-but-1-ynyl)-3,3-dimethoxy-2-(propan-2-ylidene)-2,3-dihydro-[1,2,4,3]triazaborolo[4,5-a]pyridin-2-ium-3-uide] showed a pIC50 in series [4] of 6.22. In the series with HeLa cells [1], the spindle morphology entry is on record as “dose-dependent formation of monopolar spindles” and the pEC50 is 5.99. Also, in the series “photophysical properties” (setting [7]), the ε is 12 900 and the λmax is reported as 400 nm. Also, in the series “photophysical properties” (setting [8]), the Φf is listed as 0.29 and the λemi was found to be 486 nm.
Take `COc1ccc(C(SCC(N)C(=O)NCCOCCN)(c2ccccc2)c2ccccc2)cc1` (stereo not drawn) [Compound 27, 2-Amino-N-(2-(2-aminoethoxy)ethyl)-3-((4-methoxyphenyl)diphenylmethylthio)propanamide]: in series [4], the negative-log IC50 (pIC50) was 6.12. Moreover, the pEC50 in the series with HeLa cells [1] was 6.24.
